Entries after “also recorded” stand apart in the source; their conditions may differ. Where two headings read alike, the source gives them in different places.
Assays:
P. falciparum 3D7 [1] = assay type: cell-based, Plasmodium falciparum; details: 72 h; for IC50: asynchronous culture, 0.0019–2 µM, ± standard error of the mean
[2] = biological target: P. falciparum PfSR25− (serpentine receptor 25 knockout strain); experiment: Comparative IC50 screening, 3D7 versus serpentine receptor 25 knockout strain; assay type: cell-based, Plasmodium falciparum; details: 72 h, 0.0019–2 µM, Student's t test
In short: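 Asynchronous 3D7 and PfSR25− cultures (37 °C, 90% N2/5% O2/5% CO2) at 0.3% parasitaemia and 2% haematocrit were exposed for 72 h to eleven final concentrations. Controls were 0.13% DMSO and chloroquine 0.2441–250 nM. Cells were stained with SYBR Green-I (1:10,000) plus MitoTracker Deep Red (50 nM) for 20 min at 37 °C and read by flow cytometry. Survival was taken relative to DMSO, in triplicate over three experiments. IC50 ± SEM came from dose–response curves.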

P. falciparum Dd2 = details: 2 µM; cited from earlier work
P. falciparum 3D7 [3] = experiment: Competition of TCAMS compounds; assay type: cell-based, Plasmodium falciparum; details: for effect on the increase in parasitaemia promoted by melatonin: 2.5 nM compound with 100 nM melatonin; for effect on the increase in parasitaemia promoted by melatonin / effect on the increase in parasitaemia promoted by serotonin: 48 h; for effect on the increase in parasitaemia promoted by serotonin: 2.5 nM compound with 250 nM serotonin; for classification on the serotonin/melatonin pathway in the parasite: from effects in presence and absence of serotonin or melatonin
In short: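 Asynchronous P. falciparum 3D7 cultures (1% parasitaemia, 2% haematocrit) were given 2.5 nM test compound with or without 250 nM serotonin or 100 nM melatonin. Incubation was 48 h at 37 °C under mixed gas, with a DMSO solvent control. Cells were stained with SYBR Green-I (1:10,000) and MitoTracker Deep Red (50 nM) for 20 min at 37 °C, then parasitaemia was read by flow cytometry. Survival is relative to solvent; triplicate, 3 independent experiments.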

P. falciparum 3D7 [4] = assay type: cell-based, Plasmodium falciparum; details: 2.5 nM compound alone, 48 h
[5] = tested on: Plasmodium falciparum 3D7; experiment: Drug effects on erythrocytic cycle phases in synchronized cultures; assay type: cell-based
In short: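 Sorbitol-synchronized P. falciparum 3D7 at 1% parasitaemia and 2% haematocrit received test compound (150 nM), chloroquine (150 nM) or 0.1% DMSO at 0, 12 or 24 h post-synchronization. Samples were taken at 12, 24, 36 and 48 h and stained for 30 min in HEPES-buffered Hank's with 1 µM Hoechst and […] thiazole orange. Flow cytometry gated rings, trophozoites and schizonts on DNA/RNA signal. Data are mean ± SD from one triplicate experiment.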

[6] = Plasmodium falciparum, 3D7, 72 h, read-out: IC50 (nM) 3D7, Table 1
[7] = read-out: IC50 (nM) 3D7, Table 1

Compound	IC50 (P. falciparum 3D7 [1]; [7]) [nM]	inhibition of parasite development, strain Dd2 (P. falciparum Dd2) [%]	effect on the increase in parasitaemia promoted by melatonin (P. falciparum 3D7 [3])	effect on the increase in parasitaemia promoted by serotonin (P. falciparum 3D7 [3])	effect on parasitaemia compared with the control (P. falciparum 3D7 [4])	also measured
COc1cc2nccc(Nc3ccc(Oc4ccccc4)cc3)c2cc1OC.Cl [TCMDC-131917, Cl.COc1cc2nccc(Nc3ccc(Oc4ccccc4)cc3)c2cc1OC]						IC50 (P. falciparum 3D7 [1]; [6]): 120 ± 19.4 nM; difference of IC50 between 3D7 and PfSR25− [2]: none of the compounds tested were significantly different between the two strains
Cn1cnc(CCNC(=O)c2cccc(-c3cccc(-c4nc5cc(C(F)(F)F)ccc5[nH]4)c3)c2)c1 [TCMDC-132496, Cn1cnc(CCNC(= O)c2cccc(c2)-c2cccc(c2)-c2nc3cc(ccc3[nH]2)C(F)(F)F)c1]	1970 ± 116	≤ 50				
Cc1ccc(NC(=O)Nc2ccc(Cl)c(C(F)(F)F)c2)cc1-c1ccc(C(=O)NCCN2CCOCC2)cc1 [TCMDC-133589, Cc1ccc(NC(= O)Nc2ccc(Cl)c(c2)C(F)(F)F)cc1-c1ccc(cc1)C(= O)NCCN1CCOCC1]	1360 ± 198	≤ 50				
COc1cccc(CCNc2nc(NCc3ccccc3)c3cc(OC)c(OC)cc3n2)c1 [TCMDC-135267, COc1cccc(CCNc2nc(NCc3ccccc3)c3cc(OC)c(OC)cc3n2)c1]			able to inhibit the increase in parasitaemia partially; also recorded: effective in preventing the proliferative effects of melatonin	able to inhibit the increase in parasitaemia; also recorded: the most effective at inhibiting the proliferative effects of serotonin	did not significantly affect parasitaemia compared with the control	IC50 (P. falciparum 3D7 [1]; [6]): 389 ± 120 nM; classification on the serotonin/melatonin pathway in the parasite (P. falciparum 3D7 [3]): potential full antagonists of the pathway; ring phase parasites at the 36 h time point ([5]; 150 nM added 12 h after synchronization, % parasitaemia, n = 3): 0.44 ± 0.14%; parasitaemia at the 36 h time point ([5]; 150 nM added 12 h after synchronization, n = 3): 1.18 ± 0.42%; parasites developed into schizonts at the 24 h time point ([5]; added at 0 h, control 18%): less than 0.5%; effect on erythrocytic cycle progression ([5]; synchronized cultures, added at 0, 12 or 24 h): prevents the progression from trophozoite to mature schizonts, but does not affect the ability of mature schizonts to egress and invade RBCs
CN1CCN(CCCCCNc2c3ccccc3nc3ccccc23)CC1.Cl [TCMDC-137541, Cl.CN1CCN(CCCCCNc2c3ccccc3nc3ccccc23)CC1]		≤ 50				IC50 (P. falciparum 3D7 [1]; [6]): 165 ± 74.7 nM
O=C(/C=C/c1ccc(Cl)c(Cl)c1)NC1CCC(CN2CCC(c3c[nH]c4ccc(O)cc34)CC2)CC1 (centres unmarked) [TCMDC-139494, Oc1ccc2[nH]cc(C3CCN(CC4CCC(CC4)NC(= O)\C = C\c4ccc(Cl)c(Cl)c4)CC3)c2c1]	122 ± 21.1					difference of IC50 between 3D7 and PfSR25− [2]: none of the compounds tested were significantly different between the two strains
Cc1[nH]c2c(C)cccc2c1C1CCN(CCC2CCN(C(=O)/C=C/c3ccc(Cl)c(Cl)c3)CC2)CC1 [TCMDC-139803, Cc1[nH]c2c(C)cccc2c1C1CCN(CCC2CCN(CC2)C(= O)\C = C\c2ccc(Cl)c(Cl)c2)CC1]	91.9 ± 18.1		able to inhibit the increase in parasitaemia partially	partially inhibited the increase in parasitaemia promoted by serotonin	induced a significant increase in parasitaemia	difference of IC50 between 3D7 and PfSR25− [2]: none of the compounds tested were significantly different between the two strains
CS(=O)(=O)Nc1ccc2[nH]cc(C3CCN(CC4CCN(C(=O)/C=C/c5ccc(Cl)c(Cl)c5)CC4)CC3)c2c1 [TCMDC-139813, CS(= O)(= O)Nc1ccc2[nH]cc(C3CCN(CC4CCN(CC4)C(= O)\C = C\c4ccc(Cl)c(Cl)c4)CC3)c2c1]	116 ± 49.1		able to inhibit the increase in parasitaemia partially	partially inhibited the increase in parasitaemia promoted by serotonin	did not significantly affect parasitaemia compared with the control	
O=C(/C=C/c1c(Cl)cccc1Cl)NC1CCC(CN2CCC(c3c[nH]c4ccccc34)CC2)CC1 (centres unmarked) [TCMDC-139856, Clc1cccc(Cl)c1\C = C\C(= O)NC1CCC(CN2CCC(CC2)c2c[nH]c3ccccc23)CC1]	274 ± 31.9	≤ 50				
O=C(/C=C/c1ccc(Cl)c(Cl)c1)N1CCC(CN2CCC(c3c[nH]c4cc(C(F)(F)F)ccc34)CC2)CC1 [TCMDC-139860, FC(F)(F)c1ccc2c(c[nH]c2c1)C1CCN(CC2CCN(CC2)C(= O)\C = C\c2ccc(Cl)c(Cl)c2)CC1]	65.1 ± 11.6	≤ 50	able to inhibit the increase in parasitaemia partially	partially inhibited the increase in parasitaemia promoted by serotonin	induced a significant increase in parasitaemia	difference of IC50 between 3D7 and PfSR25− [2]: none of the compounds tested were significantly different between the two strains
Cc1[nH]c2ccc(O)cc2c1C1CCN(CC2CCN(C(=O)/C=C/c3ccc(Cl)c(Cl)c3)CC2)CC1 [TCMDC-140219, Cc1[nH]c2ccc(O)cc2c1C1CCN(CC2CCN(CC2)C(= O)\C = C\c2ccc(Cl)c(Cl)c2)CC1]	101 ± 22.9		able to inhibit the increase in parasitaemia partially	able to inhibit the increase in parasitaemia	did not significantly affect parasitaemia compared with the control	classification on the serotonin/melatonin pathway in the parasite (P. falciparum 3D7 [3]): potential full antagonists of the pathway
CC[C@H](NC(=O)c1c(CN2CCC(N3CCCCC3)CC2)c(-c2ccccc2)nc2cc(O)ccc12)c1ccccc1 [TCMDC-140381, CC[C@H](NC(= O)c1c(CN2CCC(CC2)N2CCCCC2)c(nc2cc(O)ccc12)-c1ccccc1)c1ccccc1]		≤ 50				reduction of P. falciparum parasitaemia by 50% (P. falciparum 3D7 [1]; at the concentrations tested (0.0019–2 µM)): could not reduce P. falciparum parasitaemia by 50%
O=C1Nc2cccc3c2C1(CCCCN1CCC(c2cc4ccncc4[nH]2)CC1)CCC3 (centres unmarked) [TCMDC-141151, O = C1Nc2cccc3CCCC1(CCCCN1CCC(CC1)c1cc4ccncc4[nH]1)c23]	459 ± 33.8	≤ 50				
O=c1c(NCCCN(Cc2ccc(F)cc2)c2ccccn2)c(NCc2ccncc2)c1=O [TCMDC-142310, Fc1ccc(CN(CCCNc2c(NCc3ccncc3)c(= O)c2 = O)c2ccccn2)cc1]	100 ± 23.6		able to inhibit the increase in parasitaemia partially	able to inhibit the increase in parasitaemia	induced a significant increase in parasitaemia	classification on the serotonin/melatonin pathway in the parasite (P. falciparum 3D7 [3]): potential partial agonists of this pathway in the parasite
